Assay results taken from ChEMBL document CHEMBL3792310, “Amine-free melanin-concentrating hormone receptor 1 antagonists: Novel non-basic 1-(2H-indazole-5-yl)pyridin-2(1H)-one derivatives and mitigation of mutagenicity in Ames test” (Bioorg Med Chem, 2016).
The source made the active and inactive calls. The rule behind the calls is not given here.

How the values were obtained:
[1] = test system: Salmonella typhimurium; assay: Mutagenicity in Salmonella typhimurium TA1537 assessed as increase in number of revertant colony up to 5000 ug/plate by Ames test in absence of S9 fraction; type: toxicity, organism-based; conditions: salmonella enterica subsp. enterica serovar typhimurium
Summary of the method: (§1)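 Ames test in Salmonella typhimurium TA1537, with and without S9 metabolic activation. A positive call is a more than two-fold increase in revertant colonies over vehicle control.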

[2] = target: T1, Melanin-concentrating hormone receptor 1 (Homo sapiens, UniProt Q99705); assay: Displacement of [125I]-MCH(4 to 19) from human MCHR1 expressed in CHO cell membranes after 1 hr liquid scintillation counting
T1 sequence (Q99705 whole entry): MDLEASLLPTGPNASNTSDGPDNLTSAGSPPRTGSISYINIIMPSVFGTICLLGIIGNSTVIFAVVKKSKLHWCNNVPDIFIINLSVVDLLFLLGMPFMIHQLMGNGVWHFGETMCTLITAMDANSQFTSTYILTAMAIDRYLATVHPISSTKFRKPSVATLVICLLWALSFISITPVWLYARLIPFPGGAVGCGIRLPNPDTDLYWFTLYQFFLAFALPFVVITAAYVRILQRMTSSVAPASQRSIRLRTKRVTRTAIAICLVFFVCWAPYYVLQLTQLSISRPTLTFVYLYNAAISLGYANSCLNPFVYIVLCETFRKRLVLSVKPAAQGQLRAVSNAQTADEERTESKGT

[3] = target: Melanin-concentrating hormone receptor 1 (Rattus norvegicus, UniProt P97639); assay: Displacement of [125I]-MCH(4 to 19) from rat MCHR1 expressed in CHO cell membranes after 1 hr by liquid scintillation counting
Melanin-concentrating hormone receptor 1 (Rattus norvegicus, UniProt P97639), sequence (P97639 whole entry): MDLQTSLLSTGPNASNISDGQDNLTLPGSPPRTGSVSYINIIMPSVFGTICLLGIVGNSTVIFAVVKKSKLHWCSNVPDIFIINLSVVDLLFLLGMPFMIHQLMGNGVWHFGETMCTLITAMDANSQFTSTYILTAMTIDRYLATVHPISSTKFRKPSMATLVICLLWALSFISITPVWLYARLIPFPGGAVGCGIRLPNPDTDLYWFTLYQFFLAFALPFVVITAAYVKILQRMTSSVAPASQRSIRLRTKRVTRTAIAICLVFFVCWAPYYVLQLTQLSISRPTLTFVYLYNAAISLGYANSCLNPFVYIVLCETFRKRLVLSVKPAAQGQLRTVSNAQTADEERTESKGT

[4] = Volume of distribution at steady state in Sprague-Dawley rat at 0.1 mg/kg, iv administered through cassette dosing by LC/MS/MS analysis; type: ADME, organism-based; conditions: in vivo, read-out: Vdss
Summary of the method: (§2)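 Male SD rats, eight weeks old, fed; cassette dosing iv at 0.1 mg/kg or po at 1 mg/kg as a suspension in 0.5% methylcellulose, n = 3. Plasma taken from blood, deproteinized with acetonitrile, centrifuged, and the supernatant measured by LC/MS/MS. AUC covers 0–8 h.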

[5] = Oral bioavailability in Sprague-Dawley rat plasma at 1 mg/kg administered through cassette dosing by LC/MS/MS analysis; type: ADME, organism-based; summary of the method: as §2
[6] = target: T1, Melanin-concentrating hormone receptor 1; assay: Antagonist activity at human MCHR1 expressed in CHO cells assessed as inhibition of MCH-stimulated Ca2+ mobilization measured every 2 secs by fluorometric analysis; type: functional, cell-based
Summary of the method: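 Human MCHR1 stably transfected into CHO dhfr− cells; clone no.4 used. Cells seeded at 20000/well, cultured about 24 h at 37 °C in 5% CO2, loaded with Fluo4 dye for 30 min. Compound in 10 mM HEPES pH 7.4 buffer with 0.1% BSA added first, then MCH(4–19) at 2 nM final. Fluorescence read at 2 s intervals; inhibition % taken against ligand-only and DMSO-only wells.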

[7] = AUC(0 to 8 hrs) in Sprague-Dawley rat at 1 mg/kg, po administered through cassette dosing by LC/MS/MS analysis; type: ADME, organism-based; design: dose 1 mg/kg, route oral; conditions: in vivo; summary of the method: as §2
[8] = Cmax in Sprague-Dawley rat at 1 mg/kg, po administered through cassette dosing by LC/MS/MS analysis; type: ADME, organism-based; design: dose 1 mg/kg, route oral; conditions: in vivo; summary of the method: as §2
[9] = Total plasma clearance in Sprague-Dawley rat at 0.1 mg/kg, iv administered through cassette dosing by LC/MS/MS analysis; type: ADME, organism-based; summary of the method: as §2
[10] = Tmax in Sprague-Dawley rat at 1 mg/kg, po administered through cassette dosing by LC/MS/MS analysis; type: ADME, organism-based; conditions: in vivo; summary of the method: as §2
[11] = target: Cytochrome P450 3A4 (Homo sapiens, UniProt P08684); assay: Reversal inhibition of CYP3A4 (unknown origin) at 10 uM; type: ADME
Cytochrome P450 3A4, sequence (P08684 whole entry): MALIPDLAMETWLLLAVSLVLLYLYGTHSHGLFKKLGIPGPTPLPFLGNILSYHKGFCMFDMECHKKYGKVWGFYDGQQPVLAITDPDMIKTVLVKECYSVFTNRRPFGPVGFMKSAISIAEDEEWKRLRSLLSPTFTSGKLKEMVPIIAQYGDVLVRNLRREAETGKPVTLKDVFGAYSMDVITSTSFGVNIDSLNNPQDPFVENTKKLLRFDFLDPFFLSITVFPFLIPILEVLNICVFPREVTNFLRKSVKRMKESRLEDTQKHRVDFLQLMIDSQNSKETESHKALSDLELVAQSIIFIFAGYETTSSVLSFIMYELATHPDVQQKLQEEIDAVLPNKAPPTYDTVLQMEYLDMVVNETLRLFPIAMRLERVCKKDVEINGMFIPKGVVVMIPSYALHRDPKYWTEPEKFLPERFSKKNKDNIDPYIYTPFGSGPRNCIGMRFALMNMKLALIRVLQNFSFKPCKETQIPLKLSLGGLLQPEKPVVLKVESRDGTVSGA

[12] = test system: Rattus norvegicus; assay: Trough plasma concentration in DIO-F344/Jcl rat at 10 mg/kg, po; type: ADME, organism-based; conditions: in vivo, read-out: Cmin
[13] = organism: Mus musculus; assay: Anorectic effect in wild type mouse assessed as reduction in food intake; type: functional, organism-based
[14] = test system: Rattus norvegicus; assay: Anorectic effect in DIO-F344/Jcl rat assessed as reduction in cumulative food intake at 5 mg/kg, po administered once daily for 2 weeks measured during compound dosing; design: scale not given: the % may be the effect or the level left
[15] = organism: Mus musculus; assay: Toxicity in MCHR deficient mouse assessed as effect on food intake; type: organism-based; conditions: in vivo
[16] = test system: Rattus norvegicus; assay: Anorectic effect in DIO-F344/Jcl rat at 10 mg/kg, po administered for 2 days started 2 hrs prior to onset of dark period measured during compound dosing; type: functional
Summary of the method: (§3)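 Male DIO-F344/Jcl rats, 44 weeks old, on high-fat diet from 5 weeks of age. Singly housed on powder high-fat diet and habituated to oral dosing with tap water, then grouped by day-0 food intake and body weight. Oral dosing at 2 mL/kg in 0.5% methylcellulose 2 h before dark onset for 2 days, n = 6. Two-day food intake is expressed as inhibition rate versus vehicle.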

[17] = test system: Rattus norvegicus; assay: Anorectic effect in DIO-F344/Jcl rat assessed as reduction in cumulative food intake at 10 mg/kg, po administered once daily for 2 weeks measured during compound dosing; design: scale not given: the % may be the effect or the level left
[18] = target: Cytochrome P450 2C9 (Homo sapiens, UniProt P11712); assay: Reversal inhibition of CYP2C9 (unknown origin) at 10 uM; type: ADME
Cytochrome P450 2C9, sequence (P11712 whole entry): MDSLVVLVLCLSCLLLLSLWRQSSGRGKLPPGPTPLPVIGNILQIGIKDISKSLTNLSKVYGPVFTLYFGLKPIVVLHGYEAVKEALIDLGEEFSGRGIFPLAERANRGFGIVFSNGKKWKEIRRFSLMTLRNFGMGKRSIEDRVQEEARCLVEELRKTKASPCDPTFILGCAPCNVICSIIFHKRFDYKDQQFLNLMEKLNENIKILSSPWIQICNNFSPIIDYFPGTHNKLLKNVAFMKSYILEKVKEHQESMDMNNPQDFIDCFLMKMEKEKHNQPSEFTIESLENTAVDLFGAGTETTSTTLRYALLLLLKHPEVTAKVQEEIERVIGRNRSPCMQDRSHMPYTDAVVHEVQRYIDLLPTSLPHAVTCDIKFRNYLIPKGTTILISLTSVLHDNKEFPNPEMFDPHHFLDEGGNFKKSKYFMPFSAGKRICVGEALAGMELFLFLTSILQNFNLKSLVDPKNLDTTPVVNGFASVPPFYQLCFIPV

[19] = Fraction unbound in DIO-F344/Jcl rat plasma at 10 mg/kg, po; type: ADME, organism-based
[20] = test system: Plasma; assay: Unbound plasma concentration in DIO-F344/Jcl rat at 10 mg/kg, po; type: ADME, organism-based; conditions: in vivo
[21] = target: T2, Cytochrome P450 1A2 (Homo sapiens, UniProt P05177); assay: Reversal inhibition of CYP1A2 (unknown origin) at 10 uM; type: ADME
T2 sequence (P05177 whole entry): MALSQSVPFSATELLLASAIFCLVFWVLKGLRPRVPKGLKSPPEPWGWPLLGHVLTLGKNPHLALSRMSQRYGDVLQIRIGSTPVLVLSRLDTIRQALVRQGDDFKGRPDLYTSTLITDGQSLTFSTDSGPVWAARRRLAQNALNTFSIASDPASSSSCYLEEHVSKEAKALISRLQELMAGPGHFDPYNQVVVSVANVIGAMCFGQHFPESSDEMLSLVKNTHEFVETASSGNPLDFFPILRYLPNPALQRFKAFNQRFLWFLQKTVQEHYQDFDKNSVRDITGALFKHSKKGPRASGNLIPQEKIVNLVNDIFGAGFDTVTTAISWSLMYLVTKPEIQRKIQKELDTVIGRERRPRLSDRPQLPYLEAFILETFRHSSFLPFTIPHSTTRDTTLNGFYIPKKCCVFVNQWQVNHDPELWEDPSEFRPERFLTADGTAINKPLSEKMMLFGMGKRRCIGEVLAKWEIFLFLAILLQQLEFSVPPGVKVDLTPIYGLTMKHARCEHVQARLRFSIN

[22] = target: T3, Cytochrome P450 2C8 (Homo sapiens, UniProt P10632); assay: Reversal inhibition of CYP2C8 (unknown origin) at 10 uM; type: ADME
T3 sequence (P10632 whole entry): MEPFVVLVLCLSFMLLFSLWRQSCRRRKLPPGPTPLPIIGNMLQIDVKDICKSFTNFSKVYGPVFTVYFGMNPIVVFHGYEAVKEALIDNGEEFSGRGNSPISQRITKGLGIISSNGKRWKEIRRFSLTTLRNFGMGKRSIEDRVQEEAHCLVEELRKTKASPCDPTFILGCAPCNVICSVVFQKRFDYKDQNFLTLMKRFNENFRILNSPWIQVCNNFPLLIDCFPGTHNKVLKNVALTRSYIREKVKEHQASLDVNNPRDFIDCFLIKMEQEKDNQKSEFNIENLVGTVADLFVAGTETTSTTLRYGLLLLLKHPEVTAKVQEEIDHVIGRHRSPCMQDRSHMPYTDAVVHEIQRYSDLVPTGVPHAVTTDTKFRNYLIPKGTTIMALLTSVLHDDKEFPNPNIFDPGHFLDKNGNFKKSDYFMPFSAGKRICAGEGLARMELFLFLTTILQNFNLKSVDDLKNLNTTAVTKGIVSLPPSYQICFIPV

[23] = test system: Rattus norvegicus; assay: Antiobesity activity in DIO-F344/Jcl rat assessed as reduction in body weight at 10 mg/kg, po dosed for 2 weeks and measured every 2 or 3 days relative to vehicle control; type: functional; design: scale not given: the % may be the effect or the level left
Summary of the method: (§4)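 DIO-F344 rats, 48 weeks old, habituated and grouped as for the acute study. Dosed orally once daily for 2 weeks at 2 mL/kg in 0.5% methylcellulose, 1–3 h before dark onset, after body weight measurement; n = 6. Sibutramine positive control. Food intake read every 2 or 3 days. Body weight change is taken as percent of initial weight; mean and SD reported.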

[24] = test system: Rattus norvegicus; assay: Antiobesity activity in DIO-F344/Jcl rat assessed as reduction in body weight at 5 mg/kg, po dosed for 2 weeks and measured every 2 or 3 days relative to vehicle control; type: functional; design: scale not given: the % may be the effect or the level left; summary of the method: as §4
[25] = test system: Rattus norvegicus; assay: Anorectic effect in DIO-F344/Jcl rat at 3 mg/kg, po administered for 2 days started 2 hrs prior to onset of dark period measured during compound dosing; type: functional; summary of the method: as §3
[26] = Ratio of drug level in brain to plasma in po dosed DIO-F344/Jcl rat; type: ADME, organism-based; conditions: read-out: BPR
[27] = test system: Rattus norvegicus; assay: Antiobesity activity in DIO-F344/Jcl rat assessed as reduction in body weight at 3 mg/kg, po dosed for 2 weeks and measured every 2 or 3 days relative to vehicle control; type: functional, organism-based; summary of the method: as §4
[28] = target: Cytochrome P450 2D6 (Homo sapiens, UniProt P10635); assay: Reversal inhibition of CYP2D6 (unknown origin) at 10 uM; type: ADME
Cytochrome P450 2D6, sequence (P10635 whole entry): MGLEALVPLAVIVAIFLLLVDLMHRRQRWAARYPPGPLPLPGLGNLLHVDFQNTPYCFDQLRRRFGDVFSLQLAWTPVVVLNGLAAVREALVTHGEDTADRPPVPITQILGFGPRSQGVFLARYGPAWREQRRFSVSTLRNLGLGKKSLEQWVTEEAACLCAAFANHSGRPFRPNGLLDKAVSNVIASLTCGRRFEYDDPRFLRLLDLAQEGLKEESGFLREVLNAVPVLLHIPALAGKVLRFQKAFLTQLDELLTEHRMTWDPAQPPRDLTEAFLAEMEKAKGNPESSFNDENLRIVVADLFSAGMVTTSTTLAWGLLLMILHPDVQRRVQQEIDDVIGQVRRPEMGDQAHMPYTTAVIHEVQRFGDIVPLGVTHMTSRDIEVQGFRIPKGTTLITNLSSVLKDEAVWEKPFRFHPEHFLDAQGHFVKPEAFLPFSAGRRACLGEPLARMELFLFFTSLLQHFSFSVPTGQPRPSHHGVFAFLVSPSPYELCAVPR

[29] = test system: Salmonella typhimurium; assay: Mutagenicity in Salmonella typhimurium TA1537 assessed as increase in number of revertant colony at 313 ug/plate by Ames test in absence of S9 fraction; type: toxicity, organism-based; conditions: salmonella enterica subsp. enterica serovar typhimurium
[30] = test system: Salmonella typhimurium; assay: Mutagenicity in Salmonella typhimurium TA1537 assessed as increase in number of revertant colony at 250 ug/plate by Ames test in absence of S9 fraction; type: toxicity, organism-based; conditions: salmonella enterica subsp. enterica serovar typhimurium; summary of the method: as §1
[31] = test system: Salmonella typhimurium; assay: Mutagenicity in Salmonella typhimurium TA1537 at 250 ug by Ames test in presence of S9 fraction; type: toxicity, organism-based, Salmonella enterica subsp. enterica serovar Typhimurium; summary of the method: as §1

Cc1c2cc(-n3ccc(OCc4ccc(F)cc4)cc3=O)ccc2nn1C1CC1
Activity [1]: Non-toxic
IC50 [2]: 43 nM
IC50 [3]: 35 nM

Cc1c2cc(-n3ccc(OCc4ccc(Cl)cc4)cc3=O)ccc2nn1C1CC1
Vd [4]: 0.676 L/kg
bioavailability [5]: 37%
IC50 [6]: 33 nM
AUC(0-t) at 6 h [7]: 1810 ng·h/mL
Cmax [8]: 291 ng/mL
clearance [9]: 3.45 mL/min/kg
Activity [1]: Non-toxic
IC50 [2]: 31 nM
IC50 [3]: 23 nM
Tmax [10]: 4 h

Cc1c(C2CC2)nn2ccc(-n3ccc(OCc4ccc(Cl)cc4)cc3=O)cc12
IC50 [2]: 69 nM

Cc1c2cc(-n3ccc(OCc4cc(C(F)(F)F)cs4)cc3=O)ccc2nn1C
IC50 [2]: 74 nM
IC50 [3]: 38 nM

Cc1c2cc(-n3ccc(OCc4csc(C(F)(F)F)c4)cc3=O)ccc2nn1C1CC1
inhibition (INH) [11]: Not Active
concentration [12]: 3.36 µM
Vd [4]: 0.949 L/kg
Activity [13]: Dose-dependent effect
bioavailability [5]: 78%
Activity [14]: 12.2%
IC50 [6]: 79 nM
Activity [15]: Non-toxic
Activity [16]: 30.6%
Activity [17]: 23.2%
inhibition (INH) [18]: Not Active
fraction unbound [19]: 0.022
AUC(0-t) at 6 h [7]: 2880 ng·h/mL
Cmax [8]: 426 ng/mL
Cp(f) [20]: 0.0739 µM
clearance [9]: 4.93 mL/min/kg
inhibition (INH) [21]: Not Active
Activity [1]: Non-toxic
IC50 [2]: 38 nM
IC50 [3]: 26 nM
Tmax [10]: 2.7 h
inhibition (INH) [22]: Not Active
Activity [23]: 7.6%
Activity [24]: 3.9%
Activity [25]: 21.5%
Kp [26]: 0.66
Activity [27]: Active
inhibition (INH) [28]: Not Active

CCn1nc2ccc(-n3ccc(OCc4ccc(Cl)cc4)cc3=O)cc2c1C
IC50 [2]: 140 nM
IC50 [3]: 65 nM

CCCn1nc2ccc(-n3ccc(OCc4ccc(Cl)cc4)cc3=O)cc2c1C
IC50 [2]: 210 nM
IC50 [3]: 130 nM

Cc1c2cc(-n3ccc(OCc4csc(C(F)(F)F)c4)cc3=O)ccc2nn1C
IC50 [2]: 90 nM
IC50 [3]: 70 nM
fold change (FC) [29]: 2

Cc1c2cc(-n3ccc(OCc4ccc(F)cc4)cc3=O)ccc2nn1C
Activity [1]: Non-toxic
IC50 [2]: 110 nM
IC50 [3]: 76 nM

Cc1c2cc(-n3ccc(OCc4csc(C(F)(F)F)n4)cc3=O)ccc2nn1C
IC50 [2]: 230 nM
IC50 [3]: 130 nM

Cn1c(C2CC2)cc2ccc(-n3ccc(OCc4ccc(Cl)cc4)cc3=O)cc21
IC50 [2]: 150 nM

Cc1c2cc(-n3ccc(OCc4ccc(C(F)(F)F)s4)cc3=O)ccc2nn1C
IC50 [2]: 170 nM
IC50 [3]: 90 nM

Cc1c2cc(-n3ccc(OCc4nc(C(F)(F)F)cs4)cc3=O)ccc2nn1C
IC50 [2]: 130 nM
IC50 [3]: 76 nM

Cc1c2cc(-n3ccc(OCc4ccc(Cl)cc4)cc3=O)ccc2nn1C
IC50 [2]: 35 nM
fold change (FC) [30]: 2
Activity [31]: Non-toxic
IC50 [3]: 36 nM

Cc1nn(C)c2ccc(-n3ccc(OCc4ccc(Cl)cc4)cc3=O)cc12
IC50 [2]: 99 nM
